We go through four molecules from paper PMC3584523 (International Journal of Oncology, 2011).

pEC50, pIC50: −log10 of the molar value. “Also recorded” adds a separate entry of the source.

Series [1] has as its target T1, human recombinant LPA1 receptor (Homo sapiens, UniProt Q92633). Nature of the series: Calcium flux assay, antagonism of LPA-induced calcium flux. Format: cell-based. The conditions noted are these: for pIC50: read-out: IC50, inhibition of LPA-induced calcium flux, human LPA1-expressing Chem-1 cells, 1 μM Oleoyl LPA.
For series [2], the target named is T1, human recombinant LPA1 receptor. Nature of the series: Calcium flux assay, LPA1 agonist activity. The settings on record: human LPA1-expressing Chem-1 cells; for agonist activity at the LPA1 receptor (calcium flux): 0.0045–10 μM. It counts as cell-based. The procedure, abridged:
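Chem-1 stable cell line expressing human recombinant LPA1, loaded with Fluo-4 NW. Test compound, the racemic reference or oleoyl-LPA reference agonist was added as an eight-point 3-fold serial dilution starting at 10 μM (0.0045–10 μM), and calcium flux stimulation was measured. The reference agonist's EC80 was derived from its dose-response.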
For orientation: A change in cytosolic calcium serves as a functional read-out for many receptors and channels.

The next series deals with T2, LPA3 (Homo sapiens, UniProt Q9UBY5).
T2 sequence (Q9UBY5 1-353): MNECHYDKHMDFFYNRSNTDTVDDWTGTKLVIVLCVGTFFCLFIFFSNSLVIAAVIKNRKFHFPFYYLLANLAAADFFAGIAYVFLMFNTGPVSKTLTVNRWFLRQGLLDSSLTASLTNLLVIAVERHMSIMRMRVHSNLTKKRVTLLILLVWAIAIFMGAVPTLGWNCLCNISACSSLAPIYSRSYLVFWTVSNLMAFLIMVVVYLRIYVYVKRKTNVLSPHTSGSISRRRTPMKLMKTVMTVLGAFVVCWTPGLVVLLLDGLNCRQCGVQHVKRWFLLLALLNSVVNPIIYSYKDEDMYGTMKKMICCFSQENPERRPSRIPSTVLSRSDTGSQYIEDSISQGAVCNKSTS
Nature of the series: Antagonist activity at LPA3. It counts as cell-based. The settings on record: read-out: IC50, antagonist activity at LPA3.

For series [3], the system named is breast cancer cell-mediated bone metastases. The conditions noted are these: treatment of bone metastatic animals; cited from earlier work.
Series [4] has as its system 4T1 mouse mammary cancer cells. Nature of the series: LPA-induced cell invasion assay. It counts as cell-based. The settings on record: LPA 5 μM as chemoattractant; Debio 0719 1 and 5 μM; 24 h. The gist of the method: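 4T1 cells were grown in DMEM with 10% FBS and penicillin/streptomycin at 37°C, 5% CO2. 2×10^5 cells were placed in the upper compartment of Matrigel-coated 8-μm filter chambers with or without test compound. LPA with 1% FBS was in the lower chamber. After 24 h at 37°C, cells that crossed the filter were fixed, stained and counted in 10 random fields (×40) and reported as cells/mm2.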

Series [5] can be described thus: Pharmacokinetic study in male CD-1 mice. Format: in vivo, mouse. The gist of the method: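 Male CD-1 mice received test compound in 10% DMA, 5% Cremophor EL and 85% saline. It was given either as an intravenous 5 mg/kg bolus into the jugular vein or by oral gavage at 50 mg/kg. Retro-orbital blood was taken into sodium heparin, n=3 per time point. Plasma was spiked with methanol and lovastatin internal standard, vortexed, centrifuged and measured by LC/MS. Parameters are given as means.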

Series [6] concerns 4T1 cells. Nature of the series: Orthotopic 4T1 mammary fat pad model, treatment day 0 to 14. Format: in vivo, mouse.
Series [7] deals with 4T1 cells. Nature of the series: Orthotopic 4T1 model, adjuvant treatment day 15 to 35. It counts as in vivo, mouse. The settings on record: 25 or 50 mg/kg per os twice daily after tumor resection at day 14. The procedure, abridged:
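To count disseminated tumour cells, marrow was flushed from tibias and femurs and plated in complete medium with 6-thioguanine 10 μM, which only the naturally resistant 4T1 cells survive. After two weeks the clones were fixed, stained and counted, and reported as clones/mm2.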

T1 sequence (Q92633 whole entry): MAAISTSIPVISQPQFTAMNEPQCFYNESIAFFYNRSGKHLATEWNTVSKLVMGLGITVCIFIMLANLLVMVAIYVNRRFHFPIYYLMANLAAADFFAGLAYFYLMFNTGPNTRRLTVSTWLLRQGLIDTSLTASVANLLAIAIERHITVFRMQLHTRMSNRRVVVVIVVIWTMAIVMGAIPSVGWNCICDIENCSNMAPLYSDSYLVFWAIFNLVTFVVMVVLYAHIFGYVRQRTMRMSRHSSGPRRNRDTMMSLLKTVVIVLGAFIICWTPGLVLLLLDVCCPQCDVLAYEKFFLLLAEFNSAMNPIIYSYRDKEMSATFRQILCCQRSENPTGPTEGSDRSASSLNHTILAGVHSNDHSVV

For orientation: pIC50 means the negative decadic logarithm of the IC50, by convention in mol/L. With `Cc1noc(-c2ccc(CSCCC(=O)O)cc2)c1NC(=O)OC(C)c1ccccc1Cl` (centres unmarked) [Ki16425, reference compound], the negative logarithm of the IC50 (pIC50) in series [1] is 6.89; at LPA3, 5.64. Besides, in series [2], the “agonist activity at the LPA1 receptor (calcium flux)” value (“agonist activity … (calcium flux)” below) is listed as “no agonist activity”. In addition, the “progression of bone metastases” value in series [3] is recorded as “inhibits efficiently the progression of bone metastases”.
As to `Cc1noc(-c2ccc(CSCCC(=O)O)cc2)c1NC(=O)O[C@@H](C)c1ccccc1Cl` [Debio 0719-425(S)], the pIC50 in series [1] was 5.55. The “agonist activity … (calcium flux)” value in series [2] was “no agonist activity”.
A word on the pEC50: it is −log10 of the EC50, conventionally taken in molar units. Take `CCCCCCCC/C=C\CCCCCCCC(=O)OC[C@@H](O)COP(=O)(O)O` [oleoyl LPA, Lysophosphatidic acid (LPA, Oleoyl C18:1), reference compound]: in series [2] (read-out: EC50, stimulation of calcium flux), the negative-log EC50 (pEC50) is 6.31.
Take `Cc1noc(-c2ccc(CSCCC(=O)O)cc2)c1NC(=O)O[C@H](C)c1ccccc1Cl` [Debio 0719]: in series [1] (ratio of IC50 values), the “potency relative to Ki16425 at inhibiting LPA1-induced calcium flux” value was 2 fold. For the same molecule, in series [1], the pIC50 is 7.22. Besides, in series [2], the “agonist activity … (calcium flux)” value is reported as “no agonist activity; also recorded: did not demonstrate any agonist effects”. For the same molecule, at LPA3, the pIC50 is 6.18. In addition, the “LPA-induced 4T1 cell invasion” value in series [4] was “dose-dependently blocked”. Also, in series [5], the “tolerability after oral exposure” value is listed as “well tolerated”. For the same molecule, in series [5] (intravenous 5 mg/kg), the Plasma clearance stood at 111 mL/min/kg, the “Time to maximum concentration” value turned out to be 0.08 h and the “plasma concentration by 4 h” value is recorded as ~ 1 nM. Also, in series [5] (oral 50 mg/kg), the Bioavailability is recorded as 14.41 % EF, the “Time to maximum concentration” value was 0.25 h, the “plasma concentration by 8 h” value is reported as ~ 10 nM and the “time of peak plasma concentration” value was 15 min. In series [5] (oral 50 mg/kg, no unit in text), the oral bioavailability was 14.41. The “inhibition of number of lung metastasis foci” value in the series on 4T1 cells [6] (50 mg/kg per os twice daily, day 0 to 14, sacrifice day 35, p=0.022) is 62%. Moreover, in the series on 4T1 cells [6] (50 mg/kg per os twice daily, day 0 to 14, sacrifice day 35, p=0.029), the “inhibition of total area of lung metastases” value worked out at 89%. Further, the “tolerability (mouse weight gain, deleterious effects)” value with 4T1 cells [6] (25 and 50 mg/kg per os twice daily, day 0 to 14, female BALB/c mice) is reported as “well tolerated; also recorded: did not induce noticeable deleterious effects”. Moreover, in the series with 4T1 cells [6] (25 and 50 mg/kg per os twice daily, day 0 to 14, tumors resected day 14), the “burden (weight) of resected primary tumors vs untreated” value is on record as “no difference”. In addition, the “rescue of 4T1-DTCs from bone marrow” value in the series on 4T1 cells [6] (either high or low dose, day 0 to 14, sacrifice day 35) is on record as “not able to rescue any 4T1-DTCs”. In addition, in the series with 4T1 cells [6] (lower dosing (25 mg/kg per os twice daily), day 0 to 14, p=0.053), the “reduction in the area of lung metastasis foci” value is given as “did not reach statistical significance”. Further, the “expression of mitotic marker Ki-67 in primary tumors vs untreated” value in the series on 4T1 cells [6] (per os twice daily, day 0 to 14, immunohistochemistry) is given as “similar”. The “number of 4T1-DTCs rescued from bone marrow vs vehicle” value in the series on 4T1 cells [7] is “no statistically significant difference”.
